ChEMBL document CHEMBL4138255, “Discovery of a Slow Tight Binding LPA1 Antagonist (ONO-0300302) for the Treatment of Benign Prostatic Hyperplasia” (ACS Med Chem Lett, 2017)
Activity calls are given as the source filed them. The rule behind the calls is not given here.

Assays:
[1] = biological target: T1, Lysophosphatidic acid receptor 1 (Homo sapiens, UniProt Q92633); experiment: Antagonist activity at recombinant human LPA1 expressed in CHO cells assessed as reduction in LPA-induced intracellular calcium level pretreated followed by LPA addition by Fura-2-AM dye based fluorescence assay; format: functional, cell-based
T1 sequence (Q92633 whole entry): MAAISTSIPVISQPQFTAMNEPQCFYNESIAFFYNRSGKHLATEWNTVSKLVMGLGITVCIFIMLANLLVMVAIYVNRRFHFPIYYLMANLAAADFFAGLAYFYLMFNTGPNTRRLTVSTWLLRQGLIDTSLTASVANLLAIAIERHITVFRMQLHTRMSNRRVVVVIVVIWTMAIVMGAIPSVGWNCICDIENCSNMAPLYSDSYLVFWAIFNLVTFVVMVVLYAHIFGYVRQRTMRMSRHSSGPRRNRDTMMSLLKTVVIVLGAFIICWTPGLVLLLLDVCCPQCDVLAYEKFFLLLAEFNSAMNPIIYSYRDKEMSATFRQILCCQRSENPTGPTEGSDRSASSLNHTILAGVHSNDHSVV
Outline: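 LPA-induced Ca²⁺ mobilization in CHO cells stably expressing the LPA1 receptor, with 10 min incubation. IC50 was obtained by nonlinear regression of 4-point dose–response curves, with 95% confidence intervals.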

Canis familiaris [2] = experiment: Inhibition of LPA-induced increase of intraurethral pressure in dog at 1 to 3 mg/kg, po measured up to 24 hrs; format: functional, organism-based; conditions: Canis lupus familiaris
Outline: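 Conscious dogs were dosed orally at 1 or 3 mg/kg. LPA (300 μg/kg i.v.) was injected at 0.5, 1, 2, 4, 6, 9, 12 and 24 h, and intraurethral pressure was measured in conscious animals. Response was expressed as % of each dog's predose (0 h) IUP.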

Rattus norvegicus [3] = experiment: Inhibition of LPA-induced increase of intraurethral pressure in rat at 3 mg/kg, po measured up to 12 hrs relative to control; format: functional
Outline: (§1)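 Conscious rats were given compound or vehicle (20% STPG) orally, 3 mg/kg. At 1, 3, 6, 9, 12, 18 or 24 h, LPA (300 μg/kg) was injected i.v. and intraurethral pressure was measured under short-term anesthesia. Inhibition was calculated versus vehicle. ID50 was determined from oral dose–response at 1 h.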

[4] = Total clearance in rat at 1 mg/kg, iv; format: ADME, organism-based; conditions: in vivo
[5] = Half life in human microsomes in presence of NADPH; format: ADME, Microsome
[6] = Half life in rat microsomes in presence of NADPH; format: ADME, Microsome
Rattus norvegicus [7] = experiment: Inhibition of LPA-induced increase of intraurethral pressure in po dosed rat measured after 6 hrs; format: functional; outline: as §1
Rattus norvegicus [8] = experiment: Inhibition of LPA-induced increase of intraurethral pressure in rat at 3 mg/kg, po measured after 6 hrs relative to control; format: functional; outline: as §1
Rattus norvegicus [9] = experiment: Inhibition of LPA-induced increase of intraurethral pressure in po dosed rat measured after 1 hr; format: functional; conditions: for ED50: read-out: ID50 (the source's name); outline: as §1
Rattus norvegicus [10] = experiment: Inhibition of LPA-induced increase of intraurethral pressure in rat at 3 mg/kg, po measured after 1 hr relative to control; format: functional; outline: as §1
[11] = biological target: T1, Lysophosphatidic acid receptor 1; experiment: Binding affinity to recombinant human LPA1 expressed in CHO cell membranes measured after 0.5 hrs by scintillation counting method; conditions: for Bmax: tested as the 3H-labelled form
[12] = biological target: T1, Lysophosphatidic acid receptor 1; experiment: Binding affinity to recombinant human LPA1 expressed in CHO cell membranes measured after 4 hrs by scintillation counting method; conditions: for Bmax: tested as the 3H-labelled form
[13] = biological target: T1, Lysophosphatidic acid receptor 1; experiment: Binding affinity to recombinant human LPA1 expressed in CHO cell membranes measured after 2 hrs by scintillation counting method; conditions: for Bmax: tested as the 3H-labelled form
[14] = biological target: T1, Lysophosphatidic acid receptor 1; experiment: Binding affinity to recombinant human LPA1 expressed in CHO cell membranes measured after 1 hr by scintillation counting method; conditions: for Bmax: tested as the 3H-labelled form
[15] = biological target: T1, Lysophosphatidic acid receptor 1; experiment: Binding affinity to recombinant human LPA1 expressed in CHO cell membranes measured after 2 hrs at room temperature by scintillation counting method
[16] = biological target: T1, Lysophosphatidic acid receptor 1; experiment: Antagonist activity at recombinant human LPA1 expressed in CHO cell […] pretreated for 24 hrs prior to Fura-2-AM dye addition for 1 hr followed by compound washout and subsequent LPA stimulation measured after 3 mins by fluorescence assay; format: functional, cell-based
Outline: (§2)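 Ca²⁺ mobilization in CHO cells stably expressing LPA1. Compound was added at cell seeding and incubated 24 h, and was held at the same concentration through Ca²⁺-indicator loading and LPA stimulation. In the wash-out variant, compound was removed before LPA stimulation. IC50 was obtained with 95% confidence intervals.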

[17] = biological target: T1, Lysophosphatidic acid receptor 1; experiment: Antagonist activity at recombinant human LPA1 expressed in CHO cell […] pretreated for 24 hrs prior to Fura-2-AM dye addition for 1 hr followed by LPA stimulation measured after 3 mins by fluorescence assay; format: functional, cell-based; outline: as §2
Canis familiaris [18] = experiment: Inhibition of LPA-induced increase of intraurethral pressure in dog at 1 mg/kg, po measured after 24 hrs relative to control; format: functional; conditions: Canis lupus familiaris
Rattus norvegicus [19] = experiment: Inhibition of LPA-induced increase of intraurethral pressure in rat at 3 mg/kg, po measured at 18 hrs relative to control; format: functional; outline: as §1
[20] = biological target: T1, Lysophosphatidic acid receptor 1; experiment: Binding affinity to recombinant human LPA1 expressed in CHO cell membranes measured after 2 hrs at 4 degC by scintillation counting method
[21] = biological target: T1, Lysophosphatidic acid receptor 1; experiment: Binding affinity to recombinant human LPA1 expressed in CHO cell membranes measured after 2 hrs at 37 degC by scintillation counting method
Rattus norvegicus [22] = experiment: Inhibition of LPA-induced increase of intraurethral pressure in rat at 3 mg/kg, po measured after 3 hrs relative to control; format: functional; outline: as §1
[23] = biological target: Lysophosphatidic acid receptor 1 (Rattus norvegicus) (UniProt P61794); experiment: Antagonist activity at LPA1 in CD(SD)IGS rat urethra assessed as inhibition of LPA-induced urethra contraction at 1 uM pretreated for 30 mins prior to LPA addition followed by compound washout every 10 minutes for 2 times and subsequent LPA stimulation; format: functional
Sequence of Lysophosphatidic acid receptor 1 (Rattus norvegicus) (P61794 whole entry): as the sequence (Q92633 whole entry) above, with I4A, I8S, P22Q, H40Y, I61V, E193D, N194H, I269V, S331N, T335N counted along it
Outline: (§3)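 Isolated rat urethra. Contraction to 10 μM LPA was recorded as 100% control. Medium was exchanged, then 1 μM test compound was added for 30 min and contraction to 10 μM LPA recorded. Tissue was washed with compound-free medium three times every 10 min before each LPA re-challenge, two wash-out rounds. Expressed as % inhibition, mean ± SD, n = 3.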

[24] = biological target: Lysophosphatidic acid receptor 1 (Rattus norvegicus) (UniProt P61794); experiment: Antagonist activity at LPA1 in CD(SD)IGS rat urethra assessed as inhibition of LPA-induced urethra contraction at 1 uM pretreated for 30 mins followed by LPA addition; format: functional; outline: as §3

## COc1cc([C@@H](O)[C@@H](CCCc2ccccc2)Cn2ccc(CCC(=O)O)n2)cc(OC)c1C
[1]
  IC50: 40 nM

## COc1cc([C@@H](O)[C@@H](CC2Cc3ccccc3C2)Cn2ccc(CC(=O)O)c2)cc(OC)c1C
Canis familiaris [2]
  inhibition: Active
Rattus norvegicus [3]
  inhibition in vivo at 3 mg/kg: 52%
[4]
  clearance: 19.2 mL/min/kg
[5]
  half-life: 1.08 h
[6]
  half-life: 0.567 h
[1]
  IC50: 61 nM

## COc1cc([C@@H](O)[C@@H](CCCc2ccccc2)Cn2ccc(CC(=O)O)c2)cc(OC)c1C
Rattus norvegicus [7]
  inhibition (INH): 33%
Rattus norvegicus [8]
  inhibition in vivo at 3 mg/kg: 33%
[4]
  clearance: 50.1 mL/min/kg
Rattus norvegicus [9]
  ED50: 0.6 mg/kg
Rattus norvegicus [10]
  inhibition: Active
[5]
  half-life: 0.817 h
[6]
  half-life: < 0.25 h
[1]
  IC50: 13 nM

## COc1cc([C@@H](O)[C@@H](CCCc2ccccc2)Cn2nc(C)c(CC(=O)O)c2C)cc(OC)c1C
[1]
  IC50: 520 nM

## COc1cc([C@@H](O)[C@@H](CCCc2ccccc2)Cn2cc(CC(=O)O)cn2)cc(OC)c1C
[1]
  IC50: 30 nM

## [3H]C(CN(Cc1ccc(CC(=O)O)cc1)C(=O)c1cc(OC)c(C)c(OC)c1)C([3H])c1ccccc1 (stereo not given)
[11]
  Kd: 8.12 nM
[12]
  Kd: 10.2 nM
[13]
  Kd: 5.96 nM
[14]
  Kd: 6.54 nM

## COc1cc([C@@H](O)[C@@H](CC2Cc3ccccc3C2)Cn2ccc(CCC(=O)O)c2)cc(OC)c1C
Canis familiaris [2]
  inhibition: Active
[15]; tested as the 3H-labelled form
  Bmax: 942 cpm
[16]
  IC50: 0.19 nM
[17]
  IC50: 0.16 nM
Canis familiaris [18]
  inhibition in vivo at 1 mg/kg: 30%
Rattus norvegicus [19]
  inhibition in vivo at 3 mg/kg: 47%
[11]
  Bmax: 974 cpm
[12]
  Bmax: 956 cpm
[4]
  clearance: 20.5 mL/min/kg
[20]; tested as the 3H-labelled form
  Bmax: 1030 cpm
[5]
  half-life: 1.32 h
[6]
  half-life: 0.25 h
[13]
  Bmax: 942 cpm
[21]; tested as the 3H-labelled form
  Bmax: 1110 cpm
[1]
  IC50: 86 nM
[14]
  Bmax: 973 cpm

## COc1cc([C@@H](O)[C@@H](CCCc2cccs2)Cn2ccc(CCC(=O)O)c2)cc(OC)c1C
Rattus norvegicus [22]
  inhibition in vivo at 3 mg/kg: 70%
Rattus norvegicus [8]
  inhibition: inactive
[5]
  half-life: 1.25 h
[6]
  half-life: < 0.25 h
[1]
  IC50: 45 nM

## COc1cc([C@@H](O)[C@@H](CCCc2ccccc2)Cn2cc(CCC(=O)O)cn2)cc(OC)c1C
[1]
  IC50: 34 nM

## COc1cc([C@@H](O)[C@@H](CCCc2ccsc2)Cn2ccc(CC(=O)O)c2)cc(OC)c1C
Rattus norvegicus [8]
  inhibition in vivo at 3 mg/kg: 23%
[4]
  clearance: 16.4 mL/min/kg
Rattus norvegicus [10]
  inhibition in vivo at 3 mg/kg: 75%
[5]
  half-life: 1 h
[6]
  half-life: < 0.25 h
[1]
  IC50: 23 nM

## COc1cc([C@@H](O)[C@@H](CCCc2ccccc2)Cn2ccc(CC(=O)O)n2)cc(OC)c1C
[1]
  IC50: 32 nM

## COc1cc(C(=O)C(CCCc2ccccc2)Cc2ccc(CC(=O)O)cc2)cc(OC)c1C (stereo not given)
[1]
  IC50: 460 nM

## [3H]C(C(=O)O)C([3H])c1ccn(C[C@H](CC2Cc3ccccc3C2)[C@H](O)c2cc(OC)c(C)c(OC)c2)c1 (stereo not given in full)
[15]
  Kd: 0.74 nM
[11]
  Kd: 2.34 nM
[12]
  Kd: 0.49 nM
[20]
  Kd: 22.5 nM
[13]
  Kd: 0.74 nM
[21]
  Kd: 0.34 nM
[14]
  Kd: 1.26 nM

## COc1cc([C@@H](O)[C@@H](CCCc2ccccc2)Cn2ccc(CCC(=O)O)c2)cc(OC)c1C
[1]
  IC50: 22 nM

## COc1cc(C(=O)N(C/C=C/c2ccccc2)Cc2ccc(CC(=O)O)cc2)cc(OC)c1C
[5]
  half-life: 2.72 h
[6]
  half-life: > 3.33 h
[1]
  IC50: > 1000 nM

## COc1cc([C@@H](O)[C@@H](CCCc2ccccc2)Cn2cnc(CC(=O)O)c2)cc(OC)c1C
[1]
  IC50: 180 nM

## COc1cc([C@@H](O)[C@@H](CCCc2cccs2)Cn2ccc(CC(=O)O)c2)cc(OC)c1C
Rattus norvegicus [22]
  inhibition in vivo at 3 mg/kg: 70%
Rattus norvegicus [8]
  inhibition: inactive
[5]
  half-life: 1.37 h
[6]
  half-life: < 0.25 h
[1]
  IC50: 29 nM

## COc1cc([C@@H](O)[C@@H](CCCc2ccccc2)Cc2ccc(CC(=O)O)cc2)cc(OC)c1C
[23]
  inhibition: Active
[24]
  inhibition: Active
Rattus norvegicus [9]
  inhibition: Dose-dependent effect
  ED50: 0.97 mg/kg
[1]
  IC50: 61 nM

## COc1cc([C@@H](O)[C@@H](CCCc2ccsc2)Cn2ccc(CCC(=O)O)c2)cc(OC)c1C
Rattus norvegicus [22]
  inhibition in vivo at 3 mg/kg: 70%
Rattus norvegicus [8]
  inhibition: inactive
[5]
  half-life: 1.1 h
[6]
  half-life: < 0.25 h
[1]
  IC50: 38 nM

## COc1cc([C@@H](O)[C@@H](CCCc2ccccc2)Cn2ccc(C(=O)O)c2)cc(OC)c1C
[1]
  IC50: 120 nM

## COc1cc(C(=O)N(CCCc2ccccc2)Cc2ccc(CC(=O)O)cc2)cc(OC)c1C
[11]
  Bmax: 3420 cpm
[23]
  inhibition: inactive
[24]
  inhibition: Active
[12]
  Bmax: 2740 cpm
[13]
  Bmax: 2450 cpm
[14]
  Bmax: 3560 cpm
